{"data": "Experimental data pooled from the literature", "effect on": "enzyme activity", "mode": "inhibitor", "INSR": "Insulin receptor (INSR, Homo sapiens, UniProt P06213)", "INSR phosphorylated": "Insulin receptor, phosphorylated (INSR, Homo sapiens, UniProt P06213)", "note": "Each line is one published result; the experiments were not run side by side."}
{"SMILES": "CCN(CC)c1ccc(C2=NNC(=O)CC2C)cc1[N+](=O)[O-] (stereo not drawn)", "target": "INSR", "tested at": "10 µM", "remaining activity [%]": 94}
{"SMILES": "Cc1cnc(NC2CCOCC2)nc1-n1cnc(C(=O)NC(CN)c2cc(F)cc(Cl)c2)c1 (stereo not drawn)", "target": "INSR phosphorylated", "method": "radiometric", "tested at": "1 µM", "remaining activity [%]": 104}
{"SMILES": "COc1cc(Cl)c(C(=O)N[C@@H](CN[C@H]2CC[C@@H](N)CC2)Cc2ccc(C#N)cc2)cc1-c1ccc(CN[C@H](C)c2ccc(C)cc2)o1", "target": "INSR", "tested at": "1 µM", "remaining activity [%]": 97}
{"SMILES": "Cc1sc(C(=O)NC2COC2)cc1-n1cc(NC(=O)Nc2c(F)cccc2Cl)cn1", "target": "INSR", "tested at": "10 µM", "remaining activity [%]": 85.5}
{"SMILES": "Nc1nc(NC2CCCCC2)sc1C(=O)c1ccccc1", "target": "INSR", "tested at": "10 µM", "remaining activity [%]": 75}
{"SMILES": "Cc1[nH]c(/C=C2\\C(=O)Nc3ccc(F)cc32)c(C)c1C(=O)N[C@H]1CCN(C(=O)N(C)C)C1", "target": "INSR", "tested at": "0.1 µM", "remaining activity [%]": 132}
{"SMILES": "CC(C)(C)c1nc(-c2cccc(NS(=O)(=O)c3c(F)cccc3F)c2F)c(-c2ccnc(N)n2)s1", "target": "INSR", "method": "radiometric", "tested at": "1 µM", "remaining activity [%]": 108}
{"SMILES": "Cc1ccc(NC(=O)c2ccc(C)c(C(F)(F)F)c2)cc1C#Cc1nn(C2CCC(O)CC2)c2ncnc(N)c12 (stereo not drawn)", "target": "INSR phosphorylated", "tested at": "10 µM", "remaining activity [%]": 89}
{"SMILES": "Oc1cccc(-c2nc(N3CCOCC3)c3oc4ncccc4c3n2)c1", "target": "INSR", "tested at": "10 µM", "remaining activity [%]": 80}
{"SMILES": "COc1cc(Nc2cnc(C#N)c(O[C@H](C)CN(C)C)n2)ncc1-c1cnn(C)c1", "target": "INSR", "method": "radiometric", "tested at": "1 µM", "remaining activity [%]": 98}
{"SMILES": "Cn1c(=O)n(-c2ccc(C(C)(C)C#N)cc2)c2c3cc(-c4cnc5ccccc5c4)ccc3ncc21", "target": "INSR", "tested at": "10 µM", "remaining activity [%]": 99}
{"SMILES": "CCCOc1ccc(OC)c(F)c1C(=O)c1ccc(C(=O)N[C@@H]2CNC[C@H]2NC(=O)c2ccc3[nH]ncc3c2)cc1", "target": "INSR phosphorylated", "tested at": "10 µM", "remaining activity [%]": 98}
